Results on four molecules are retold here after ChEMBL document CHEMBL3774339, “Exploring Selective Inhibition of the First Bromodomain of the Human Bromodomain and Extra-terminal Domain (BET) Proteins” (J Med Chem, 2016).

Some results are limits rather than exact numbers.

Test [1] concerns Jurkat. Put plainly: Downregulation of c-Myc in human Jurkat cells assessed as expression level at 50 uM after 24 hrs by Western blot analysis. Format: functional. The method, boiled down:
(§1)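 Jurkat cells exposed to different compound concentrations in 0.5% DMSO for 24 h. c-Myc detected on blots loaded with 50 μg protein.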

For test [2], the species on record is Homo sapiens. Briefly: Selectivity ratio of IC50 for GST-tagged human BRD3 bromodomain1 to IC50 for GST-tagged human BRD4 bromodomain1.
Test [3] has as its system Jurkat. Briefly: Downregulation of c-Myc in human Jurkat cells assessed as expression level at 1 uM after 24 hrs by Western blot analysis. Format: functional. The procedure, abridged:
as §1
On the technique in general: In western blotting, separated proteins are transferred to a membrane and probed.

Test [4] relates to Jurkat. Put plainly: Downregulation of c-Myc in human Jurkat cells assessed as expression level after 24 hrs by Western blot analysis. Format: functional, cell-based. The method, boiled down: as §1
Test [5] addresses T1, ATPase family AAA domain-containing protein 2 (Homo sapiens, UniProt Q6PL18).
T1 sequence (Q6PL18 whole entry): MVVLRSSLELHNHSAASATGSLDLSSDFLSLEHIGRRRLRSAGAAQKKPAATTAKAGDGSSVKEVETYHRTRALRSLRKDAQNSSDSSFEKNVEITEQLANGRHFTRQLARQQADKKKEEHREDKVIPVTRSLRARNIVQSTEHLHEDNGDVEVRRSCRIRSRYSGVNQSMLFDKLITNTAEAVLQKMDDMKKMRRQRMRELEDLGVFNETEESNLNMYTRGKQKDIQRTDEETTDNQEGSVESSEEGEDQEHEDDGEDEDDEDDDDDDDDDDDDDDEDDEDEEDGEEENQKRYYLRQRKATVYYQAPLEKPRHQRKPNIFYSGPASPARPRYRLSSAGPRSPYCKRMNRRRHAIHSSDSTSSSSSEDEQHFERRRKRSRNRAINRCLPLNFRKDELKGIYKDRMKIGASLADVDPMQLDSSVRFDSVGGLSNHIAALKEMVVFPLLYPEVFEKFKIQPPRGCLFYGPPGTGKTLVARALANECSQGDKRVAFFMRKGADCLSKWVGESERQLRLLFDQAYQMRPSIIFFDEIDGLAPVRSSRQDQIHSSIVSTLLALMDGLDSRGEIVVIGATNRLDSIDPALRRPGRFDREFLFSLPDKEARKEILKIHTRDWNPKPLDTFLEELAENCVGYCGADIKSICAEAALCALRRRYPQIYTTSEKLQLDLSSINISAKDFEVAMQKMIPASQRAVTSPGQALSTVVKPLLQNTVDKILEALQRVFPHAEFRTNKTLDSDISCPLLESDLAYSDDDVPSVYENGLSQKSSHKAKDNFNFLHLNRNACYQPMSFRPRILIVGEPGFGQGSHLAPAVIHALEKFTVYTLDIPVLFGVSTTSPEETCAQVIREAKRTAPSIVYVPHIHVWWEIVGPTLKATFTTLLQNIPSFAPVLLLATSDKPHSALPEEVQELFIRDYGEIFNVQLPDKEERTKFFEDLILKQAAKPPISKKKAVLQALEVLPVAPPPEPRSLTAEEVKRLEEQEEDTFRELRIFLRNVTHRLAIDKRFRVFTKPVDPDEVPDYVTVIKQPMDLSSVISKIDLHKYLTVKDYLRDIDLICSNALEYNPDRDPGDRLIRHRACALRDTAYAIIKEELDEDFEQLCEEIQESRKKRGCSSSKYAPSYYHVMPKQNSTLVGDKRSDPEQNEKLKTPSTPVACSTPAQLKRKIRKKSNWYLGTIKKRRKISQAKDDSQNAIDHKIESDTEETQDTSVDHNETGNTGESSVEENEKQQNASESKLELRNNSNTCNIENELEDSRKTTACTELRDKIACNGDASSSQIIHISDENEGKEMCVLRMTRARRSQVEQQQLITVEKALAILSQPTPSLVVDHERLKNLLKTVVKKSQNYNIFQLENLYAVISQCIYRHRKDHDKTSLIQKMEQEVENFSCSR
Briefly: Inhibition of GST-tagged human ATAD2 using H4KAc 5/8/12/16 peptide as substrate incubated overnight by HTRF assay. For orientation: In TR-FRET formats the signal depends on donor and acceptor labels being close together.

The test system of test [6] is Jurkat. Briefly: Downregulation of c-Myc in human Jurkat cells assessed as expression level at 10 uM after 24 hrs by Western blot analysis. Format: functional. The procedure, abridged: as §1
In test [7] the target is Bromodomain testis-specific protein (Homo sapiens, UniProt Q58F21). Put plainly: Inhibition of GST-tagged human BRDT bromodomain1 using H4KAc 5/8/12/16 peptide as substrate incubated overnight by HTRF assay.
The species entered for test [8] is Homo sapiens. Put plainly: Selectivity ratio of IC50 for GST-tagged human BRD2 bromodomain1 to IC50 for GST-tagged human BRD4 bromodomain1.
Test [9] is filed under the species Homo sapiens. Briefly: Selectivity ratio of IC50 for GST-tagged human BRDT bromodomain1 to IC50 for GST-tagged human BRD4 bromodomain1.
The subject of test [10] is Jurkat. Briefly: Antiproliferative activity against human Jurkat cells after 72 hrs by Cell Titer-Glo luminescence assay. Format: functional, cell-based. The method, boiled down:
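Jurkat cell viability read across a range of compound concentrations after 72 h incubation at 37 °C. EC50 taken from the dose–response.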
For orientation: Cellular ATP, detected with luciferase, serves as a proxy for viable cell number.

Test [11] concerns the target Bromodomain-containing protein 4 (Homo sapiens, UniProt O60885). Briefly: Inhibition of GST-tagged human BRD4 bromodomain1 using H4KAc 5/8/12/16 peptide as substrate incubated overnight by HTRF assay.
For test [12], the target named is Bromodomain-containing protein 3 (Homo sapiens, UniProt Q15059). Put plainly: Inhibition of human BRD3 bromodomain2 using H4KAc 5/8/12/16 peptide as substrate incubated overnight by HTRF assay.
Sequence of Bromodomain-containing protein 3 (Q15059 whole entry): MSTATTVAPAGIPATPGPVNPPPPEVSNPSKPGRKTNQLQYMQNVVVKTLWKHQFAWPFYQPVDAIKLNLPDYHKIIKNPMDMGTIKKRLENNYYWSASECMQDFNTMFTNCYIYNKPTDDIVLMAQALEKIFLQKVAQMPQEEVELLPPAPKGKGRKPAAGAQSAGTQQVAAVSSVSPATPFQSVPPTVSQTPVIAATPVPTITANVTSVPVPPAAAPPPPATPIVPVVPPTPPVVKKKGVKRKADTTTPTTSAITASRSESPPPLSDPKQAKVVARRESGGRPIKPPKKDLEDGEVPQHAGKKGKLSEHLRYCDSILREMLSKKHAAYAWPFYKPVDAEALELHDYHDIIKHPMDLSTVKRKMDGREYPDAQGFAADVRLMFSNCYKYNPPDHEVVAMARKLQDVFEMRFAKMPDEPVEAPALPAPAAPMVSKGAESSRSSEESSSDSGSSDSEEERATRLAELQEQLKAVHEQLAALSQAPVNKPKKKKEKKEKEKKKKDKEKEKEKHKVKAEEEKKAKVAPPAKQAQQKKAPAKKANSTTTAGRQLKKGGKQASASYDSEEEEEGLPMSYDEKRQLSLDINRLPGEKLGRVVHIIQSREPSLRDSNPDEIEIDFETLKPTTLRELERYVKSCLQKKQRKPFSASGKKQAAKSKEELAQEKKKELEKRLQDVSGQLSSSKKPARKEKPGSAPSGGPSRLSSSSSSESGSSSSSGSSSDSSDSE

Take `CCCCc1c(C)nc2nc(SCc3nc4c(c(=O)[nH]c(=O)n4CCCC)n3CC)nn2c1C`: the Activity in the test on Jurkat [1] was 3%; with Jurkat [3], 62%; in the test on Jurkat [4] it was “Dose-dependent effect”; in the test with Jurkat [6] it was 98%; with Jurkat [10], “Dose-dependent effect”. Moreover, the Ratio IC50 in the test listed under Homo sapiens [2], in the test filed under Homo sapiens [8] and in the test listed under Homo sapiens [9] was above 10 throughout. Besides, the IC50 in test [5] and in [7] was above 100 µM throughout. Besides, a half-maximal response in the test on Jurkat [10] (EC50) required 27 µM.

Consider `CCn1c(CSc2n[nH]c(N)n2)nc2c1c(=O)[nH]c(=O)n2Cc1ccc(Cl)cc1`, for which the IC50 (usually the concentration that inhibits the measured activity by half) in test [7] was above 100 µM.

`CCCCn1c(=O)[nH]c(=O)c2c1nc(CSc1n[nH]c(N)n1)n2CC` showed an IC50 in [11] above 50 µM.

In test [12], `CCn1cnc2c1c(=O)[nH]c(=O)n2Cc1ccc(Cl)cc1` displayed an IC50 of 1.8 µM.
